Active and inactive are the calls of the source. The calls are words filed in the database; no cut-off is given here.
Columns and labels:
Assay type in all cases: functional
[1] = Cytotoxicity against human melanoma cells after 48 hrs by coulter counting; details: Melanoma cell; for CC50: read-out: LC50 (the source's name)
Outline: (§1)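 NCI 60-cell-line panel covering nine tumour subpanels, tested over a 5-log dose range. Compounds were dissolved in DMSO and diluted in phosphate-buffered saline to a final DMSO below 1%. Wells held 6 × 10⁴ cells/ml and were run in duplicate. Controls contained PBS and DMSO at matching dilutions. Incubation was at 37 °C in humidified 5% CO₂. GI₅₀, TGI and LC₅₀ were reported.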

[2] = Cytotoxicity against human renal cancer cells after 48 hrs by coulter counting; details: Cancer cell lines; outline: as §1
[3] = Cytotoxicity against human ovarian cancer cells after 48 hrs by coulter counting; details: Cancer cell lines; for CC50: read-out: LC50 (the source's name); outline: as §1
[4] = Cytotoxicity against human prostate cancer cells after 48 hrs by coulter counting; details: Cancer cell lines; outline: as §1
[5] = Cytotoxicity against human breast cancer cells after 48 hrs by coulter counting; details: Cancer cell lines; for CC50: read-out: LC50 (the source's name); outline: as §1
NSCLC = assay: Cytotoxicity against human NSCLC cells after 48 hrs by coulter counting; details: for CC50: read-out: LC50 (the source's name); outline: as §1
HCT-15 = assay: Growth inhibition of human HCT15 cells at 10 uM after 48 hrs by coulter counting
Outline: (§2)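 Single-dose primary screen across the full NCI 60-cell-line panel. Stocks were made in DMSO and diluted in PBS to a final DMSO below 1%. Cultures at 6 × 10⁴ cells/ml were run in duplicate wells alongside PBS/DMSO vehicle controls at 37 °C in humidified 5% CO₂. Data were expressed as percent growth of treated cells.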

UACC-257 = assay: Growth inhibition of human UACC257 cells at 10 uM after 48 hrs by coulter counting
Outline: (§3)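 Single-dose screen in the NCI 60 human tumor cell line panel (nine subpanels). Compounds dissolved in DMSO and diluted in phosphate buffered saline, keeping final DMSO below 1%. Added in duplicate wells to cells at 6 × 10⁴ cells/ml. Controls held PBS and DMSO at matching dilutions. Incubated at 37 °C, humidified, 5% CO₂. Reported as percent growth of treated cells.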

UACC-62 = assay: Growth inhibition of human UACC62 cells at 10 uM after 48 hrs by coulter counting; outline: as §3
CCRF-CEM = assay: Growth inhibition of human CCRF-CEM cells at 10 uM after 48 hrs by coulter counting; details: read-out: GI; outline: as §2
K562 = assay: Growth inhibition of human K562 cells at 10 uM after 48 hrs by coulter counting; outline: as §2
RPMI-8226 = assay: Growth inhibition of human RPMI8226 cells at 10 uM after 48 hrs by coulter counting; outline: as §2
SR = assay: Growth inhibition of human SR cells at 10 uM after 48 hrs by coulter counting; outline: as §3
A549 = assay: Growth inhibition of human A549 cells at 10 uM after 48 hrs by coulter counting; details: A549, 48 h, read-out: GI; outline: as §2
EKVX = assay: Growth inhibition of human EKVX cells at 10 uM after 48 hrs by coulter counting; details: read-out: GI; outline: as §2
NCI-H226 = assay: Growth inhibition of human NCI-H226 cells at 10 uM after 48 hrs by coulter counting; details: NCI-H226, 48 h, read-out: GI; outline: as §2
[6] = Growth inhibition of human NCI-322M cells at 10 uM after 48 hrs by coulter counting; details: read-out: GI; outline: as §2
NCI-H522 = assay: Growth inhibition of human NCI-H522 cells at 10 uM after 48 hrs by coulter counting; details: NCI-H522, 48 h, read-out: GI; outline: as §2
HCT-116 = assay: Growth inhibition of human HCT116 cells at 10 uM after 48 hrs by coulter counting; outline: as §2
SF-268 = assay: Growth inhibition of human SF268 cells at 10 uM after 48 hrs by coulter counting; details: SF-268, 48 h, read-out: GI; outline: as §2
SNB-19 = assay: Growth inhibition of human SNB19 cells at 10 uM after 48 hrs by coulter counting; details: SNB-19, 48 h, read-out: GI; outline: as §2
SNB-75 = assay: Growth inhibition of human SNB75 cells at 10 uM after 48 hrs by coulter counting; details: SNB-75, 48 h, read-out: GI; outline: as §2
U-251 = assay: Growth inhibition of human U251 cells at 10 uM after 48 hrs by coulter counting; outline: as §3
LOX IMVI = assay: Growth inhibition of human LOXIMVI cells at 10 uM after 48 hrs by coulter counting; outline: as §2
M14 = assay: Growth inhibition of human M14 cells at 10 uM after 48 hrs by coulter counting; outline: as §2
MDA-MB-435 = assay: Growth inhibition of human MDA-MB-435 cells at 10 uM after 48 hrs by coulter counting; outline: as §2
SK-MEL-2 = assay: Growth inhibition of human SK-MEL-2 cells at 10 uM after 48 hrs by coulter counting; details: SK-MEL-2, 48 h, read-out: GI; outline: as §2
SK-MEL-28 = assay: Growth inhibition of human SK-MEL-28 cells at 10 uM after 48 hrs by coulter counting; details: SK-MEL-28, 48 h, read-out: GI; outline: as §2
SK-MEL-5 = assay: Growth inhibition of human SK-MEL-5 cells at 10 uM after 48 hrs by coulter counting; details: SK-MEL-5, 48 h, read-out: GI; outline: as §2
A498 = assay: Growth inhibition of human A498 cells at 10 uM after 48 hrs by coulter counting; details: A498, 48 h, read-out: GI; outline: as §2
CAKI-1 = assay: Growth inhibition of human Caki1 cells at 10 uM after 48 hrs by coulter counting; outline: as §2
UO-31 = assay: Growth inhibition of human UO31 cells at 10 uM after 48 hrs by coulter counting; outline: as §3
DU-145 = assay: Growth inhibition of human DU145 cells at 10 uM after 48 hrs by coulter counting; outline: as §2
T47D = assay: Growth inhibition of human T47D cells at 10 uM after 48 hrs by coulter counting; details: read-out: GI; outline: as §3
OVCAR-3 = assay: Growth inhibition of human OVCAR3 cells at 10 uM after 48 hrs by coulter counting; outline: as §2
OVCAR-8 = assay: Growth inhibition of human OVCAR8 cells at 10 uM after 48 hrs by coulter counting; outline: as §2
SN12C = assay: Growth inhibition of human SN12C cells at 10 uM after 48 hrs by coulter counting; details: read-out: GI; outline: as §2
TK-10 = assay: Growth inhibition of human TK10 cells at 10 uM after 48 hrs by coulter counting; details: TK-10, 48 h, read-out: GI; outline: as §3
[7] = Cytotoxicity against human leukemia cells after 48 hrs by coulter counting; details: Leukemia cell; for CC50: read-out: LC50 (the source's name); outline: as §1

Q: What does the source list for `CCN1CC2=C(N=C3SC=C(C)N3C2c2ccc(OC)c(OC)c2)/C(=C/c2ccc(OC)c(OC)c2)C1` (stereo unspecified)?
A: GI50 [1]: 2.7 µM; TGI [1]: 10.8 µM; CC50 [1]: 54.4 µM; GI50 [2]: 2.5 µM; LC50 (concentration giving 50% net cell kill) [2]: 47.1 µM; TGI [2]: 8.9 µM; GI50 [3]: 3.8 µM; TGI [3]: 49.7 µM; CC50 [3]: > 100 µM; GI50 [4]: 2.8 µM; LC50 (concentration killing 50% of cells) [4]: 79.2 µM; TGI [4]: 53.4 µM; GI50 [5]: 5.7 µM; TGI [5]: 49.5 µM; CC50 [5]: 68.2 µM; GI50 (NSCLC): 3 µM; TGI (NSCLC): 44.2 µM; CC50 (NSCLC): 86.5 µM; growth inhibition (GI) (HCT-15): Active; growth inhibition (GI) (UACC-257): Active; growth inhibition (GI) (UACC-62): Active; inhibition of growth at 10 µM (CCRF-CEM): 97.8%; inhibition of growth at 10 µM (K562; K562, 48 h, read-out: GI): 96.4%; growth inhibition (GI) (RPMI-8226): Active; growth inhibition (GI) (SR): Active; inhibition of growth at 10 µM (A549): 93.2%; inhibition of growth at 10 µM (EKVX): 37.5%; inhibition of growth at 10 µM (NCI-H226): 98.2%; inhibition of growth at 10 µM [6]: 63.6%; inhibition of growth at 10 µM (NCI-H522): 61.7%; growth inhibition (GI) (HCT-116): Active; inhibition of growth at 10 µM (SF-268): 89.4%; inhibition of growth at 10 µM (SNB-19): 61%; inhibition of growth at 10 µM (SNB-75): 68.1%; inhibition of growth at 10 µM (U-251; U-251, 48 h, read-out: GI): 97.9%; growth inhibition (GI) (LOX IMVI): Active; growth inhibition (GI) (M14): Active; growth inhibition (GI) (MDA-MB-435): Active; inhibition of growth at 10 µM (SK-MEL-2): 27.4%; inhibition of growth at 10 µM (SK-MEL-28): 96.5%; inhibition of growth at 10 µM (SK-MEL-5): 87.2%; inhibition of growth at 10 µM (A498): 53.8%; growth inhibition (GI) (CAKI-1): Active; growth inhibition (GI) (UO-31): Active; growth inhibition (GI) (DU-145): Active; inhibition of growth at 10 µM (T47D): 26.2%; growth inhibition (GI) (OVCAR-3): Active; inhibition of growth at 10 µM (OVCAR-8; OVCAR-8, 48 h, read-out: GI): 96.5%; inhibition of growth at 10 µM (SN12C): 93.7%; inhibition of growth at 10 µM (TK-10): 98.8%; GI50 [7]: 4 µM; TGI [7]: 81.9 µM; CC50 [7]: > 100 µM

Q: Which results are given for `CCN1CC2=C(N=C3SC=CN3C2c2ccc(OC)cc2)/C(=C/c2ccc(OC)cc2)C1` (stereo unspecified)?
A: GI50 [1]: 3.5 µM; TGI [1]: 10.9 µM; CC50 [1]: 55 µM; GI50 [2]: 2.3 µM; LC50 (concentration giving 50% net cell kill) [2]: 24.9 µM; TGI [2]: 6 µM; GI50 [3]: 2.8 µM; TGI [3]: 22.5 µM; CC50 [3]: 74.7 µM; GI50 [4]: 2.8 µM; LC50 (concentration killing 50% of cells) [4]: 68.1 µM; TGI [4]: 43.9 µM; GI50 [5]: 2.5 µM; TGI [5]: 8 µM; CC50 [5]: 73.4 µM; GI50 (NSCLC): 2.5 µM; TGI (NSCLC): 18.3 µM; CC50 (NSCLC): 64.9 µM; growth inhibition (GI) (HCT-15): Active; inhibition of growth at 10 µM (UACC-257; UACC-257, 48 h, read-out: GI): 44.8%; inhibition of growth at 10 µM (UACC-62; UACC-62, 48 h, read-out: GI): 49.3%; inhibition of growth at 10 µM (CCRF-CEM): 97.3%; growth inhibition (GI) (K562): Active; growth inhibition (GI) (RPMI-8226): Active; growth inhibition (GI) (SR): Active; inhibition of growth at 10 µM (A549): 66.3%; inhibition of growth at 10 µM (EKVX): 51.9%; inhibition of growth at 10 µM (NCI-H226): 88%; inhibition of growth at 10 µM [6]: 29%; inhibition of growth at 10 µM (NCI-H522): 52.3%; growth inhibition (GI) (HCT-116): Active; inhibition of growth at 10 µM (SF-268): 85.5%; inhibition of growth at 10 µM (SNB-19): 68.3%; inhibition of growth at 10 µM (SNB-75): 22.3%; growth inhibition (GI) (U-251): Active; growth inhibition (GI) (LOX IMVI): Active; inhibition of growth at 10 µM (M14; M14, 48 h, read-out: GI): 97.5%; growth inhibition (GI) (MDA-MB-435): Active; inhibition of growth at 10 µM (SK-MEL-2): > 10%; inhibition of growth at 10 µM (SK-MEL-28): 10.9%; inhibition of growth at 10 µM (SK-MEL-5): 74.4%; inhibition of growth at 10 µM (A498): 11.1%; inhibition of growth at 10 µM (CAKI-1; CAKI-1, 48 h, read-out: GI): 78.3%; growth inhibition (GI) (UO-31): Active; growth inhibition (GI) (DU-145): Active; inhibition of growth at 10 µM (T47D): 24.4%; growth inhibition (GI) (OVCAR-3): Active; growth inhibition (GI) (OVCAR-8): Active; inhibition of growth at 10 µM (SN12C): 96.9%; inhibition of growth at 10 µM (TK-10): 70%; GI50 [7]: 2.7 µM; TGI [7]: 81.6 µM; CC50 [7]: > 100 µM
